Runt-SMMHC FRET = inhibitors of RUNX1 Runt–CBFb-SMMHC binding, primary screen, biochemical, FRET, Cerulean-Runt, Venus-CBFb-SMMHC, uHTS. AID 1434, 2008. hit rate 0.74% among 220,000. Runt-related transcription factor 1 (Homo sapiens) + Core-binding factor subunit beta …. inhibition, % at 20 µM. Cerulean-Runt/Venus-CBFb-SMMHC FRET ratio 530/480, 1 h;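 active = mean inhibition across duplicate retests at 20 µM reaching about 50%, limit read from the data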;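 note: 0% = DMSO wells and 100% = wells with excess untagged CBFb-SMMHC; inhibitors lower the FRET ratio by blocking Runt binding to CBFb-SMMHC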
Target sequence (Q01196 whole entry, looked up): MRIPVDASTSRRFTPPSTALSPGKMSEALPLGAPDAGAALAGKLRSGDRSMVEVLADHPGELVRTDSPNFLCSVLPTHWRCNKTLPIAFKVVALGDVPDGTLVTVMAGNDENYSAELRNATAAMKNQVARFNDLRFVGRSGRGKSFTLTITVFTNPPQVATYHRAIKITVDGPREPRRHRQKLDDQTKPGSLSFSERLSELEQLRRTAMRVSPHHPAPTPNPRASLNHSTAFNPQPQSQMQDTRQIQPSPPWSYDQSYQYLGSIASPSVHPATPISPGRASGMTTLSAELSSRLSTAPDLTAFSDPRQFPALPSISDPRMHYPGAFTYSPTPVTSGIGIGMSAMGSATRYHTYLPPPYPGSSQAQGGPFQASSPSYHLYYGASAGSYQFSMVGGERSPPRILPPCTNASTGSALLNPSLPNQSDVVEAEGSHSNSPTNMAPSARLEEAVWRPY
Target sequence (Q13951 whole entry, looked up): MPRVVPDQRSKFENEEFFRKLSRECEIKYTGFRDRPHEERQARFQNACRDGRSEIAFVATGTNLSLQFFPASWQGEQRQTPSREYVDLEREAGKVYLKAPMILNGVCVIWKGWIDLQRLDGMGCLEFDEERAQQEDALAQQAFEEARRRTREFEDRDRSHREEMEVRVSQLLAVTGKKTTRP
Platelet DG rel = inhibitors of platelet dense granule secretion, primary screen, cell-based, MLPCN, human platelets | human platelet-rich plasma, SFLLRN dense granule ATP release, luminescence | inhibition, %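 (compounds screened at 7.5 µM in platelet-rich plasma)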 | hit rate 0.22% among 300,000 | AID 1663, 2009;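 active = mean replicate score, as percent of positive control, at or above 50; inconclusive = mean below 50 but at least one replicate at or above 50; inactive = mean and every replicate below 50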
Rce1 inhib = yeast Rce1p protease inhibitors, primary screen, biochemical, fluorescence, cell-free homogeneous. calls only. yeast membranes, quenched prenylated peptide cleavage fluorescence. hit rate 0.27% among 290,000. CAAX prenyl protease 2 (Saccharomyces cerevisiae (strain ATCC 204508 / S288c)), Q03530;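 active = fall in fluorescence gain of 50% or more versus controls, with final raw signal at or below 3038400; inconclusive = same 50% fall but final raw signal above 3038400; inactive = fall in fluorescence gain under 50%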;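 note: plate controls were neutral control wells for no effect and wells lacking membranes for full effect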
Runt-CBFb FRET = inhibitors of RUNX1 Runt–CBFb binding, primary screen, biochemical, FRET, Cerulean-Runt, Venus-CBFb, uHTS | Runt-related transcription factor 1 (Homo sapiens) + Core-binding factor subunit beta … | Cerulean-Runt/Venus-CBFb FRET ratio 530/480, 1 h | inhibition, % at 20 µM | hit rate 0.46% among 220,000;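 active = inhibition over about 50% at 20 µM in the single-dose screen, limit read from the data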;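 note: 0% = DMSO wells and 100% = excess unlabeled CBFb competitor control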
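Schedule: protein complex preformed 1 h, compound exposure 1 h, room temperature, dark; test system: Cerulean-labeled Runt domain protein; amount: 100 nM per protein; buffer or medium: Tris 50 mM pH 7.5, KCl, K2SO4, 0.01% BSA; read-out: loss of energy transfer signal; detection: FRET fluorescence; controls: 5 µM unlabeled CBFb as full-inhibition high control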
RanGTP-Imp inh = inhibitors of RanGTP-importin-beta interaction, primary screen, biochemical, FRET, CFP-Ran, YFP-importin-beta, homogeneous | hit rate 1.1% among 300,000 | inhibition, % (test concentration not listed) | Ran GTPase (GTP-bound) - importin-beta complex | cell-free CFP-Ran/YFP-importin-beta FRET ratio;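 active = more than half of the replicate wells show a fall in the fluorescence ratio signal beyond about 16%, limit read from the data, passing the limit was not always enough; inconclusive = exactly half of the replicate wells pass the set limit; inactive = fewer than half of replicates pass the limit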;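 note: 0% = DMSO wells and 100% = Ran loaded with GDP instead of GTP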
YIC FRET counter = YIC intramolecular FRET probe signal interference, dose response, counter-screen for RanGTP-importin-beta inhibitor project, biochemical, fluorescence FRET; Purified YIC probe, intramolecular FRET ratio YFP/CFP; shares compounds with RanGTP-Imp inh; AID 435026, 2010; IC50, µM; hit rate 40% among 1,000;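 active = fitted half-maximal inhibitory concentration no more than tenfold above the top dose tested; inconclusive = flat fit with 30 to 70% activity, or poor fit; inactive = half-maximal concentration beyond tenfold above the top dose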
An asterisk follows results filed as active. Compounds with a hit are over-represented: about 1.8% of the library has one in this group of screens.

Results for NNC(=O)c1sc2nc(N3CCOCC3)c3c(c2c1N)CCCC3 ?
Runt-SMMHC FRET: 3; Platelet DG rel: -2; Rce1 inhib: inactive; Runt-CBFb FRET: 18; RanGTP-Imp inh: 0

Results for CCCN1CCC(NC(=O)Cc2ccc(C)cc2)CC1 ?
Platelet DG rel: 10; Rce1 inhib: inactive; RanGTP-Imp inh: 11

Results for CN(C)S(=O)(=O)c1ccc(N2CCCC2)c(C(=O)NC(c2ccccc2)c2ccccc2)c1 ?
Runt-SMMHC FRET: -5; Platelet DG rel: 0; Rce1 inhib: inactive; Runt-CBFb FRET: -2; RanGTP-Imp inh: 19*; YIC FRET counter: >50

Results for Cc1ccc(CNC(=O)c2cccnc2)cc1 ?
Platelet DG rel: 16; Rce1 inhib: inactive; RanGTP-Imp inh: 21*; YIC FRET counter: >50

Results for Cc1ccc(-n2c(=O)c(C#N)cc3c(=O)n4ccccc4nc32)cc1 ?
Runt-SMMHC FRET: 60*; Platelet DG rel: -15; Rce1 inhib: inactive; Runt-CBFb FRET: 19; RanGTP-Imp inh: 44*; YIC FRET counter: 0.72*

What do the screens show for `COc1ccc(Cn2c(C)c(C)c(C#N)c2NC(=O)Nc2ccc(Cl)cc2)cc1`?
Runt-SMMHC FRET: 2; Platelet DG rel: 8; Rce1 inhib: inactive; Runt-CBFb FRET: 3; RanGTP-Imp inh: 1

How did CCCc1cc(NCCN(C)C)n2c(nc3ccccc32)c1C#N do in these assays?
Platelet DG rel: -4; Rce1 inhib: inactive; RanGTP-Imp inh: 5

Results for COc1ccccc1N1CCN(C(=O)N2CCOCC2)CC1 ?
Runt-SMMHC FRET: 8; Platelet DG rel: 9; Runt-CBFb FRET: 0; RanGTP-Imp inh: -2

What do the screens show for `N#Cc1cc(NCC2CCCO2)c([N+](=O)[O-])cc1C#N` (stereo not given)?
Runt-SMMHC FRET: -1; Platelet DG rel: -1; Rce1 inhib: inactive; Runt-CBFb FRET: 0; RanGTP-Imp inh: 23*; YIC FRET counter: >50

How did NC(=O)c1ccccc1NC(=O)/C=C/c1ccc(Cl)cc1 do in these assays?
Runt-SMMHC FRET: 1; Platelet DG rel: -10; Rce1 inhib: inactive; Runt-CBFb FRET: 1; RanGTP-Imp inh: 23*; YIC FRET counter: >50

Results for O=C(CCC(=O)N(CC(=O)NC1CCCC1)c1ccc(F)cc1)Nc1nccs1 ?
Platelet DG rel: 7; Rce1 inhib: inactive; RanGTP-Imp inh: 2

How did CN(Cc1cnc2nc(N)nc(N)c2n1)c1ccc(C(=O)N[C@@H](CCC(=O)O)C(=O)O)cc1 do in these assays?
Platelet DG rel: -6; Rce1 inhib: inactive; RanGTP-Imp inh: 23*; YIC FRET counter: >50

What do the screens show for `O=C(CN1CCN(c2ccc(F)cc2)CC1)Nc1ccccc1[N+](=O)[O-]`?
Runt-SMMHC FRET: -3; Platelet DG rel: -4; Rce1 inhib: inactive; Runt-CBFb FRET: -1; RanGTP-Imp inh: 5

Results for Cc1c(Cl)cccc1NC(=O)CNC(=O)c1ccccc1F ?
Runt-SMMHC FRET: 0; Platelet DG rel: 16; Rce1 inhib: inactive; Runt-CBFb FRET: 0; RanGTP-Imp inh: inconclusive

Results for CC(=O)[C@@H]1[C@@H](C)N(Cc2ccccc2)C(=O)N[C@H]1c1cccc(C(F)(F)F)c1 ?
Runt-SMMHC FRET: -1; Platelet DG rel: -3; Rce1 inhib: inactive; Runt-CBFb FRET: -1; RanGTP-Imp inh: 20*; YIC FRET counter: >50

How did COC(=O)COc1ccc(S(=O)(=O)NCc2ccc3c(c2)OCO3)cc1 do in these assays?
Platelet DG rel: 9; Rce1 inhib: inactive; RanGTP-Imp inh: -1

What do the screens show for `COc1ccc2[nH]c(CN3CCN(CC=C(C)C)C(CCO)C3)c(C)c2c1` (stereo not given)?
Platelet DG rel: -22; Rce1 inhib: inactive; RanGTP-Imp inh: 7

Assay outcomes: PubChem, several laboratories
